# High-throughput results: PubChem BioAssay, several laboratories
# Shown are actives, neighbours in structure and some others; about 2.6% of the full set was active somewhere.
# Platelet DG rel: platelet dense granule release activity. human platelet-rich plasma, SFLLRN dense granule ATP release, luminescence. inhibition, %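 (compounds screened at 7.5 µM in platelet-rich plasma)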. 300,000 compounds, 0.22% hits. AID 1663;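 active = mean replicate score, as percent of positive control, at or above 50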
# TAAR1 antag: antagonists of human TAAR1. Q96RJ0. CHO RD-HGA16 TAAR1, Fluo-8 calcium fluorescence, antagonist. inhibition, % at 3 µM. 360,000 compounds, 1.5% hits;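 active = inhibition above a per-plate cutoff, the mean inhibition of test compounds on that plate plus 3 SD, cut at about 49% in these data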;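 also: 0% = DMSO plus EC80 beta-PEA response and 100% = DMSO alone without agonist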
#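 System: RD-HGA16 CHO cells with stable hTAAR1 and Gα16 | Probe or stimulus: EC80 β-phenethylamine stimulus | Dosing: 3 µM, single point | Times: Dye loading 75 min at 37 °C, then 30 min room temperature | Measured by: Fluo-8 calcium-sensitive fluorescence | Read-out basis: % inhibition of agonist calcium response | Replicates: n of 1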
# Rce1 inh: inhibitors of yeast Ras-converting enzyme; Q03530; yeast membranes, quenched prenylated peptide cleavage fluorescence; calls only; 290,000 compounds, 0.27% hits;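 active = fall in fluorescence gain of 50% or more versus controls, with final raw signal at or below 3038400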;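 also: plate controls were neutral control wells for no effect and wells lacking membranes for full effect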
# VLA-4 inh: inhibition in a human VLA-4 binding assay | P13612 | VLA-4 expressing cells, ligand binding flow cytometry | inhibition, % (about 7 µM as worked out from the volumes in the protocol) | 330,000 compounds, 0.2% hits | AID 2557; in the data active = inhibition above about 50%
# TAAR1 agonist: agonists of human TAAR1. Q96RJ0. CHO RD-HGA16 TAAR1, Fluo-8 calcium fluorescence; vehicle wells 0%, saturating PEA agonist 100%. activation, % at 3 µM. 360,000 compounds, 0.99% hits. AID 624467;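 active = activation above the mean activation of all test compounds in the run plus 3 SD, cut at about 38% in these data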
#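 Signal – calcium-sensitive Fluo-8 signal, excitation 470-495, emission 515-575 nm · System – RD-HGA16 (CHO) cells co-expressing Gα16 and hTAAR1 · Incubation – 17-24 h seeding, 75 min 37 °C dye, 30 min RT · Compound dosing – 3 µM single concentration · Repeats – no replicates (n 1)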
# nonsel antag count: nonselective antagonism, TAAR1 counter-screen; shares compounds with TAAR1 antag; inhibition, % at 3 µM; counterscreen cell line, calcium fluorescence, antagonist mode; 2,400 compounds, 77% hits; in the data active = inhibition above about 22%;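 also: CHO-Ga16 host cells stimulated with ATP at an EC80 level; 0% = agonist EC80 plus vehicle and 100% = vehicle without agonist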
# TAAR1 antag conf: confirmation of human TAAR1 antagonists. AID 651785. inhibition, % at 3 µM. shares compounds with TAAR1 antag. 2,400 compounds, 40% hits. TAAR1-expressing cells, fluorescence antagonist read-out; in the data active = inhibition above about 49%;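 also: CHO-Ga16 host cells challenged with agonist PEA near its EC80; 0% = agonist at EC80 plus vehicle and 100% = vehicle with no agonist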
# Ga16 ag counter: nonselective Ga16 agonist in TAAR1 antagonist counter-screen | shares compounds with TAAR1 antag | Ga16-expressing cells, calcium fluorescence, agonist counterscreen | 2,400 compounds, 18% hits | AID 651953 | activation, % at 3 µM; in the data active = activation above about 12%;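 also: 0% = vehicle wells and 100% = saturating stimulus response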
# TAAR1 ag counter: activates human TAAR1 in antagonist counter-screen. 2,400 compounds, 2% hits. hTAAR1 cell line, fluorescence activation, agonist mode. AID 651955. activation, % at 3 µM. shares compounds with TAAR1 antag; in the data active = activation above about 37%;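 also: CHO cells stably expressing TAAR1 with calcium dye readout; 0% = DMSO vehicle and 100% = full agonist response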
# Numbers without * were called inactive; i = inactive; . = not tested or not shown; ! = repeats disagree.
SMILES,Platelet DG rel,TAAR1 antag,Rce1 inh,VLA-4 inh,TAAR1 agonist,nonsel antag count,TAAR1 antag conf,Ga16 ag counter,TAAR1 ag counter
O=C(c1cc(-c2cccc3ccccc23)nc2ccccc12)N1CCN(CCO)CC1,.,54*,.,-23,16,28*,44,9,10
O=C(Nc1ccc(F)c(Cl)c1)Nn1cnnc1,-5,-7,i,-7,6,.,.,.,.
C(=N\Nc1nc(Nc2ccccc2)nc(Nc2ccccc2)n1)/c1cccnc1,7,57*,i,13,9,25*,46,5,1
Cc1ccccc1C(=O)NCC(=O)OC(C)C(=O)NCc1ccco1 (stereo not drawn),-9,-38,i,6,4,.,.,.,.
C/C(=N/NS(=O)(=O)c1cc(C)ccc1C)c1ccncc1,6,0,i,-9,5,.,.,.,.
NC(=O)c1ncn([C@@H]2O[C@H](C(=O)N[C@H](Cc3c[nH]c4ccccc34)C(=O)N3CCN(CC(=O)N4CCCC4)CC3)[C@@H](O)[C@H]2O)n1,.,0,.,.,0,.,.,.,.
Cc1cccc(N(C)S(=O)(=O)c2c[nH]c3ccc([N+](=O)[O-])cc23)c1,-2,57*,i,0,4,32*,43,5,1
Cc1ccccc1NC(=O)Cc1nc(CSc2nnc(-c3ccc4c(c3)OCO4)o2)cs1,10,55*,i,-3,15,25*,37,8,5
Cc1ccc(-n2nnc3c(=O)n(Cc4cccc(C)c4)cnc32)cc1,17,-11,i,-1,1,.,.,.,.
COC(=O)C1=C(C)N(Cc2ccccc2C(F)(F)F)C(=NCc2ccc(OC)cc2)NC1c1ccccc1C(F)(F)F (stereo not drawn),.,-18,.,.,-1,.,.,.,.
COc1cccc(/C=N/NC(=O)c2cc3c(OC)c(OC)ccc3[nH]2)c1OC,0,43,.,.,21,.,.,.,.
O=C(CNC(=O)c1ccc(Cl)cc1)OCCCOC(=O)CNC(=O)c1ccc(Cl)cc1,-3,-41,i,6,9,.,.,.,.
CCN(CC(=O)Nc1ccc(NC(C)=O)cc1)C(=O)c1oc2c(ccc3ccccc32)c1C,.,64*,.,-26,33,39*,61*,18*,28
Cc1ccc(C(=O)NCCCN2CCOCC2)c(C)c1,7,-10,i,5,7,.,.,.,.
CCOC(=O)c1ccccc1NC(=O)COC(=O)c1cc([N+](=O)[O-])ccc1N1CCOCC1,2,59*,i,6,1,27*,30,7,3
c1ccc(SCc2cn(C[C@H]3CC[C@@H]([C@@H]4CC[C@H](Cn5cc(CSc6ccccc6)nn5)O4)O3)nn2)cc1,-3,71*,i,4,32,37*,56*,14*,12
Cc1sc2ncnc(N3CCC(C(=O)NNC(=O)COc4cccc(C(F)(F)F)c4)CC3)c2c1C,-8,64*,i,-1,17,28*,41,11,28
CCN1C(=O)C(CC(=O)Nc2ccc(OC)cc2)N(CCc2ccc(F)cc2)C1=S (stereo not drawn),22,69*,i,4,11,42*,59*,13*,12
COc1cc(-c2cc(C(=O)OCC(=O)NC3CC3)c3ccccc3n2)cc(OC)c1OC,.,68*,.,8,13,27*,41,8,10
COc1ccc(CC(N)c2csc(Nc3ccc(C(C)=O)cc3)n2)cc1 (stereo not drawn),.,-4,.,.,19,.,.,.,.
C(=N\Nc1ccc2nncn2n1)/c1ccco1,-18,-21,i,-77,5,.,.,.,.
O=C(Nc1ccc(F)cc1)c1ccc(CSc2ccccc2)o1,11,13,i,8,6,.,.,.,.
CCOc1ccc(-c2csc(NC(=O)c3cccc(N4C(=O)CCC4=O)c3)n2)cc1,-6,68*,i,-3,19,32*,44,12*,14
O=C(c1ccccc1)c1ccc(-n2ccnc2)c([N+](=O)[O-])c1,-4,-5,.,5,3,.,.,.,.
Cc1ccc(S(=O)(=O)N2[C@H](CC(=O)Oc3ccccc3)OC[C@@H]2C(C)C)cc1,.,-8,.,.,3,.,.,.,.
SMILES,Platelet DG rel,TAAR1 antag,Rce1 inh,VLA-4 inh,TAAR1 agonist,nonsel antag count,TAAR1 antag conf,Ga16 ag counter,TAAR1 ag counter
CC1(C(=O)NCC2CCCCC2)CCN1CCc1ccccc1 (stereo not drawn),.,13,.,.,2,.,.,.,.
CCCN(CCC)CCCNC(=O)Cn1cnc2sc(C)c(S(=O)(=O)N3CCOCC3)c2c1=O,1,8,i,-4,-4,.,.,.,.
O=C(Cn1c(=O)oc2ccccc21)Nc1ccccc1C(F)(F)F,-2,-8,i,10,-1,.,.,.,.
O=C(Nc1nc(-c2ccccc2)cs1)c1ccccc1NS(=O)(=O)c1ccc(F)cc1,-21,70*,i,9,4,58*,68*,10,4
CC(C)=N/N=C1/NC(=O)C(c2ccc(Cl)cc2)S1 (stereo not drawn),.,55*,.,.,27,1,-3,3,3
CC(NC(=O)COC(=O)c1cccs1)c1ccccc1 (stereo not drawn),-9,-1,i,7,2,.,.,.,.
O=C(CCc1ccccc1)c1c(O)cc(O)cc1O,-4,68*,i,9,3,25*,30,4,1
C#CCNC(=O)C1=C[C@H](c2csc3ccccc23)C[C@H](OCc2ccc(CO)cc2)O1,2,65*,i,-9,31,24*,40,9,10
O=C1C2C(c3ccccc3)(C(=O)N1c1ccc(Cl)cc1)C2(c1ccccc1)c1ccccc1 (stereo not drawn),1,62*,i,-6,3,16,35,4,13
CC(=O)c1cccc(NC(=O)C2CCCN2S(=O)(=O)c2cccc3cccnc23)c1 (stereo not drawn),2,-20,i,20,5,.,.,.,.
CC(C(=O)Nc1nc(-c2ccc(F)cc2)cs1)N1C(=O)C2CC=CCC2C1=O (stereo not drawn),.,78*,.,-10,19,40*,65*,12*,12
O=C(NCc1cc(Cl)cc(Cl)c1)c1csc(COCCO)n1,.,-16,.,.,6,.,.,.,.
C=C(C)COc1ccc(-c2n[nH]c(C)c2Oc2ccccc2OC)c(O)c1,-5,52*,i,13,-2,8,10,1,2
O=S(=O)(c1ccc(NC(=S)NN=Cc2ccccc2O)cc1)N1CCCCC1,.,90*,.,.,13,40*,89*,11,34
